In publication PMC5812400 (ESMO Open, 2018):
Entries after “also recorded” stand apart in the source; their conditions may differ.

Test system: adult patients with advanced non-haematological malignancies
Assay: Safety and tolerability
Type: in vivo, human
Procedure, shortened: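 Patients on milled oral capsules, fasted, in 28-day cycles. AEs and SAEs recorded from first dose through 30 days after last dose. Graded by NCI CTCAE v4.03 and coded to MedDRA v19.0. Relatedness to study drug judged by investigator.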

CC(C)n1nc(-c2ccc3oc(N)nc3c2)c2c(N)ncnc21 [TAK-228, Sapanisertib]
Drug-related AE: Dry mouth (QW 20 mg (n=7)): 0 n (%)
Drug-related AE: Fatigue (QW 20 mg (n=7)): 3 (43) n (%)
Drug-related AE: Hyperglycaemia (QW 20 mg (n=7)): 0 n (%)
Drug-related AE: Nausea (QW 20 mg (n=7)): 4 (57) n (%)
Drug-related AE: Pruritus (QW 20 mg (n=7)): 0 n (%)
Drug-related AE: Rash (maculopapular) (QW 20 mg (n=7)): 0 n (%)
Drug-related AE: Stomatitis (QW 20 mg (n=7)): 0 n (%)
Drug-related AE: Vomiting (QW 20 mg (n=7)): 2 (29) n (%)
Drug-related SAE (QW 20 mg (n=7)): 0 n (%)
Drug-related grade ≥3 AE (QW 20 mg (n=7)): 2 (29) n (%)
Grade ≥3 AE (QW 20 mg (n=7)): 5 (71) n (%)
Grade ≥3 AE: Abdominal pain (QW 20 mg (n=7)): 1 (14) n (%)
Grade ≥3 AE: Anaemia (QW 20 mg (n=7)): 1 (14) n (%)
Grade ≥3 AE: Diarrhoea (QW 20 mg (n=7)): 1 (14) n (%)
Grade ≥3 AE: Hypercalcaemia (QW 20 mg (n=7)): 0 n (%)
Grade ≥3 AE: Hyperglycaemia (QW 20 mg (n=7)): 0 n (%)
Grade ≥3 AE: Hypophosphataemia (QW 20 mg (n=7)): 0 n (%)
Grade ≥3 AE: Hypotension (QW 20 mg (n=7)): 2 (29) n (%)
Grade ≥3 AE: Nausea (QW 20 mg (n=7)): 1 (14) n (%)
Grade ≥3 AE: Vomiting (QW 20 mg (n=7)): 1 (14) n (%)
On-study deaths (QW 20 mg (n=7)): 0 n (%)
SAE (QW 20 mg (n=7)): 4 (57) n (%)
AE resulting in TAK-228 discontinuation (QW 30 mg (n=13)): 3 (23) n (%)
Drug-related AE (QW 30 mg (n=13)): 11 (85) n (%)
Drug-related AE: Asthaenia (QW 30 mg (n=13)): 0 n (%)
Drug-related AE: Decreased appetite (QW 30 mg (n=13)): 2 (15) n (%)
Drug-related AE: Dehydration (QW 30 mg (n=13)): 0 n (%)
Drug-related AE: Diarrhoea (QW 30 mg (n=13)): 2 (15) n (%)
Drug-related AE: Dry mouth (QW 30 mg (n=13)): 1 (8) n (%)
Drug-related AE: Fatigue (QW 30 mg (n=13)): 6 (46) n (%)
Drug-related AE: Hyperglycaemia (QW 30 mg (n=13)): 3 (23) n (%)
Drug-related AE: Nausea (QW 30 mg (n=13)): 5 (39) n (%)
Drug-related AE: Pruritus (QW 30 mg (n=13)): 1 (8) n (%)
Drug-related AE: Rash (maculopapular) (QW 30 mg (n=13)): 2 (15) n (%)
Drug-related AE: Stomatitis (QW 30 mg (n=13)): 2 (15) n (%)
Drug-related AE: Vomiting (QW 30 mg (n=13)): 7 (54) n (%)
Drug-related SAE (QW 30 mg (n=13)): 2 (15) n (%)
Drug-related grade ≥3 AE (QW 30 mg (n=13)): 4 (31) n (%)
Grade ≥3 AE (QW 30 mg (n=13)): 7 (54) n (%)
Grade ≥3 AE: Abdominal pain (QW 30 mg (n=13)): 1 (8) n (%)
Grade ≥3 AE: Anaemia (QW 30 mg (n=13)): 1 (8) n (%)
Grade ≥3 AE: Hypercalcaemia (QW 30 mg (n=13)): 2 (15) n (%)
Grade ≥3 AE: Hyperglycaemia (QW 30 mg (n=13)): 3 (23) n (%)
Grade ≥3 AE: Hypophosphataemia (QW 30 mg (n=13)): 1 (8) n (%)
Grade ≥3 AE: Hypotension (QW 30 mg (n=13)): 0 n (%)
Grade ≥3 AE: Nausea (QW 30 mg (n=13)): 1 (8) n (%)
Grade ≥3 AE: Vomiting (QW 30 mg (n=13)): 1 (8) n (%)
On-study deaths (QW 30 mg (n=13)): 1 (8) n (%)
SAE (QW 30 mg (n=13)): 6 (46) n (%)
AE resulting in TAK-228 discontinuation (QW Total (n=20)): 3 (15) n (%)
Drug-related AE (QW Total (n=20)): 16 (80) n (%)
Drug-related AE: Asthaenia (QW Total (n=20)): 1 (5) n (%)
Drug-related AE: Decreased appetite (QW Total (n=20)): 3 (15) n (%)
Drug-related AE: Dehydration (QW Total (n=20)): 1 (5) n (%)
Drug-related AE: Diarrhoea (QW Total (n=20)): 6 (30) n (%)
Drug-related AE: Dry mouth (QW Total (n=20)): 1 (5) n (%)
Drug-related AE: Fatigue (QW Total (n=20)): 9 (45) n (%)
Drug-related AE: Hyperglycaemia (QW Total (n=20)): 3 (15) n (%)
Drug-related AE: Nausea (QW Total (n=20)): 9 (45) n (%)
Drug-related AE: Pruritus (QW Total (n=20)): 1 (5) n (%)
Drug-related AE: Rash (maculopapular) (QW Total (n=20)): 2 (10) n (%)
Drug-related AE: Stomatitis (QW Total (n=20)): 2 (10) n (%)
Drug-related AE: Vomiting (QW Total (n=20)): 9 (45) n (%)
Drug-related SAE (QW Total (n=20)): 2 (10) n (%)
Drug-related grade ≥3 AE (QW Total (n=20)): 6 (30) n (%)
Grade ≥3 AE (QW Total (n=20)): 12 (60) n (%)
Grade ≥3 AE: Abdominal pain (QW Total (n=20)): 2 (10) n (%)
Grade ≥3 AE: Anaemia (QW Total (n=20)): 2 (10) n (%)
Grade ≥3 AE: Diarrhoea (QW Total (n=20)): 1 (5) n (%)
Grade ≥3 AE: Hypercalcaemia (QW Total (n=20)): 2 (10) n (%)
Grade ≥3 AE: Hyperglycaemia (QW Total (n=20)): 3 (15) n (%)
Grade ≥3 AE: Hypophosphataemia (QW Total (n=20)): 1 (5) n (%)
Grade ≥3 AE: Hypotension (QW Total (n=20)): 2 (10) n (%)
Grade ≥3 AE: Nausea (QW Total (n=20)): 2 (10) n (%)
Grade ≥3 AE: Vomiting (QW Total (n=20)): 2 (10) n (%)
On-study deaths (QW Total (n=20)): 1 (5) n (%)
SAE (QW Total (n=20)): 10 (50) n (%)
Asthaenic conditions, patients (QW arm): 60%
Drug-related AE of any grade: diarrhoea (QW arm): 30%
Drug-related AE of any grade: fatigue (QW arm): 45%
Drug-related AE of any grade: nausea (QW arm): 45%
Drug-related AE of any grade: vomiting (QW arm): 45%
Grade ≥3 AE: Abdominal pain (QW arm): 10%
Grade ≥3 AE: Anaemia (QW arm): 10%
Grade ≥3 AE: Hypercalcaemia (QW arm): 10%
Grade ≥3 AE: Hyperglycaemia (QW arm): 15%
Grade ≥3 AE: Hypotension (QW arm): 10%
Grade ≥3 AE: Nausea (QW arm): 10%
Grade ≥3 AE: Vomiting (QW arm): 10%
SAEs, patients (QW arm): 50%
Patients experiencing AEs (TAK-228 QD arm): 100%
Patients with drug-related AEs (TAK-228 QD arm): 94%
Patients experiencing AEs (TAK-228 QW arm): 95%
Patients with drug-related AEs (TAK-228 QW arm): 80%
AEs of interest (hyperglycaemia, rash, renal insufficiency, mucosal inflammation and asthaenic conditions), patients (all treatment arms): ≥ 10%
Most commonly reported drug-related AEs (fatigue, diarrhoea and nausea), patients (treatment period, across all treatment arms): ≥ 25%
On-study deaths and relatedness to study drugs (whole study, all arms): Three on-study deaths occurred, all considered unrelated to study drugs; also recorded: Three deaths occurred during the study, one in each treatment arm; none were considered related to study drugs
